Assay outcomes deposited in PubChem by Broad Institute.
SIRT5 block: sirtuin-5 (human) deacylase inhibition. Q9NXA8. Purified SirT5, succinyl-peptide AMC, trypsin-coupled fluorescence. inhibition, % at 15 µM. actives 1.1% (n = 330,000). AID 652115; in the data active = inhibition above about 15%
S100A4 MyoIIA: blocks human S100A4 binding to myosin IIA peptide; P26447; S100A4/TAMRA-MyoIIA peptide fluorescence polarization; inhibition, % at 10.7 µM; actives 0.14% (n = 360,000);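 active = mean inhibition of at least 70% across replicates, with every replicate also reaching that level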
Target sequence (P26447 whole entry, looked up): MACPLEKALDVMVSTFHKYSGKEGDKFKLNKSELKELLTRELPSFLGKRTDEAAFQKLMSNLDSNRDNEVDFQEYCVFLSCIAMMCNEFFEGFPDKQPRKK
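Test system: S100A4 monomer protein. Medium: HEPES buffer with Ca2+, pH 7.2. Reagent: fluorescent myosin IIA peptide, 5 nM. Compound dosing: single-point compound testing. Timing: 5 min between mix addition and reading. Benchmarks: DMSO neutral and TFP positive wells.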
E-selectin induc: E-selectin induction on HUVECs; P16581; HUVEC E-selectin immunofluorescence imaging; normalized: neutral wells 0, TNF-alpha wells 100; activation, % at 7.58 µM; actives 0.37% (n = 260,000); AID 686992;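 active = mean E-selectin-positive cell signal at least 10% of the positive control, reached in at least 60% of replicates, without over 20% cell loss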
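Test system – human umbilical vein endothelial cells (HUVEC), E-selectin induction · Input – 3,000 HUVEC seeded per well · Buffer or medium – EGM-2, gelatin · Compound dosing – single-point compound dose · Detection – immunofluorescence imaging · Measure – percent E-selectin-positive cells · Controls – TNF-alpha high, DMSO low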
Ecoli rRNA inh: inhibitors of bacterial rRNA selective over humanized ribosomes; E. coli WT GFP vs humanized-ribosome RFP mutants, fluorescence, 24 h; hits give low values; DMSO median 0, no signal -100; GFP signal change (wild-type ribosome), % (no concentration beside the values); actives 1.6% (n = 350,000);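 active = significant combined selectivity score with lowered wild-type GFP, culture density cut under 30%, mutant RFP and density less affected; inactive = any of these conditions unmet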
ERAP1 HTS inh: ERAP1 (human) enzyme inhibition; Q9NZ08; recombinant ERAP1, Leu-AMC fluorescence, 60 min; inhibition, % at 10.7 µM; actives 0.15% (n = 340,000);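 active = mean replicate inhibition of at least 30%, or all replicates individually reaching that 30% level; inactive = mean below 30% and not every replicate reaching it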
AF4-AF9 inh: blocks AF4 peptide binding to human AF9; P42568; AlphaScreen, biotin-AF4 peptide binding to FLAG-AF9; inhibition, % at 10 µM; actives 0.47% (n = 350,000);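 active = every replicate reaching a set inhibition limit, whatever the replicate mean, cut at about 25% in these data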
Target sequence (P42568 whole entry, looked up): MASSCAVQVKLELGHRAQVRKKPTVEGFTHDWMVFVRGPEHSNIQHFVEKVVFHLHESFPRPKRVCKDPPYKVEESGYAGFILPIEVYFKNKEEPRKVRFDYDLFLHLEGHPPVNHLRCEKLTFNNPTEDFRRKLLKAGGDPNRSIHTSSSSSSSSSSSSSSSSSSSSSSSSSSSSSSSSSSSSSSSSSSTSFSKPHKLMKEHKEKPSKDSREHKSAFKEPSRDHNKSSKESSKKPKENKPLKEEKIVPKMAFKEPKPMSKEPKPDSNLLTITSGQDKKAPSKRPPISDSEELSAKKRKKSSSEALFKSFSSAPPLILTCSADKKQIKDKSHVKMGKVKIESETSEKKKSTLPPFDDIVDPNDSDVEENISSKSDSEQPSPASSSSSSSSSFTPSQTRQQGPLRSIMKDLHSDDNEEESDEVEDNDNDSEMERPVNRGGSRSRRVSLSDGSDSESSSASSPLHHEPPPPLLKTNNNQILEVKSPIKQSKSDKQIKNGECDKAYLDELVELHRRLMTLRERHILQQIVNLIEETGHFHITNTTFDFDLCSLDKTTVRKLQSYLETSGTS
Each line names hits and unclear results; the compound was inactive in the other large screens; ! = not confirmed by another sample. In the library only some 3.4% were active in any assay of this set; here they are far more common.

CN(C)c1ccc(-c2nnn(CC(=O)N3c4ccccc4CCc4ccccc43)n2)cc1	none (no result: E-selectin induc)
Cc1ccc(CCSc2ccc(F)cc2)cn1	Ecoli rRNA inh -22
C[C@H](CO)N1C[C@H](C)[C@H](CN(C)S(=O)(=O)c2ccc(Cl)cc2)Oc2ccc(NC(=O)Nc3ccc(F)cc3)cc2CC1=O	E-selectin induc 40
COc1ccc(S(=O)(=O)N(C)C[C@H]2Oc3ccc(NC(=O)c4ccncc4)cc3C(=O)N([C@H](C)CO)C[C@@H]2C)cc1	E-selectin induc 53.6
COc1ccc(-c2c(C(F)(F)F)nn(C)c2NC(=O)c2cccnc2)cc1	none
CCC1CCCCN1S(=O)(=O)c1ccc(NC(=O)c2ccncc2)cc1 (centres undefined)	none
COc1ccc(Cl)cc1/C=C/c1ccc2cccc(O)c2n1	none (no result: E-selectin induc)
CCC(=O)Nc1ccc2c(c1)OC[C@@H](C)N(Cc1cccnc1)C[C@@H](C)[C@H](OC)CN(C)C2=O	none
C[C@@H]1CN([C@H](C)CO)C(=O)Cc2cc(NS(=O)(=O)c3cn(C)cn3)ccc2O[C@H]1CN(C)Cc1ccncc1	none (no result: E-selectin induc)
Cc1cccc(S(=O)(=O)N(C)C[C@H]2OCc3cn(nn3)CCCC(=O)N([C@@H](C)CO)C[C@H]2C)c1	none
O=C([C@@H]1[C@@H](CO)[C@@H]2Cn3c(ccc(-c4ccccc4)c3=O)[C@@H]2N1Cc1cocn1)N1CCCCC1	none
Nc1cc(-c2ccncc2)c[nH]c1=O	S100A4 MyoIIA 151.7!
CC1(C(=O)NS(=O)(=O)c2ccccc2)CCN1C(=O)Cc1ccccc1 (centres undefined)	none
CC1=C/C(=N\NC(=S)NCc2ccccc2)CC1	SIRT5 block 17.8
C#CCOCCOCCOCCNc1nc(N2CCN(C(=O)Cn3cc(CCCCN)nn3)CC2)nc(N2CCN(C(=O)[C@H]([C@@H](C)CC)n3cc(CCCCN)nn3)CC2)n1	AF4-AF9 inh 25.5
O=C1CN(S(=O)(=O)c2cccc(F)c2)C[C@@H]2[C@H](c3ccc(-c4ccccc4)cc3)[C@H](CO)N12	none
CCN(CC)c1ccc(/C=N/NC(=O)Cc2ccc(OC)c(OC)c2)cc1	E-selectin induc 36 (no result: SIRT5 block, ERAP1 HTS inh)
O=[N+]([O-])c1cccc(-c2cc3cccc[n+]3cc2-c2cccc([N+](=O)[O-])c2)c1	none (no result: SIRT5 block, S100A4 MyoIIA, Ecoli rRNA inh, ERAP1 HTS inh, AF4-AF9 inh)
C[C@H]1CN([C@@H](C)CO)S(=O)(=O)c2ccc(C#CC3CCCCC3)cc2O[C@@H]1CN(C)C	none
COc1cc(OC)cc(-c2nnc(SCc3ccc(C(=O)O)cc3)o2)c1	none
Cc1ccc(S(=O)(=O)Nc2ccc3c(c2)C(=O)N([C@@H](C)CO)C[C@@H](C)[C@H](CN(C)S(=O)(=O)c2ccc(F)cc2)OCCCC[C@@H](C)O3)cc1	SIRT5 block 18
CSCC(=O)N1CCCC(N2CCN(c3ccc(F)cc3)CC2)C1 (centres undefined)	none
CN(C)Cc1c(O)ccc2c(=O)c(-c3ccccc3)c(C(F)(F)F)oc12	Ecoli rRNA inh -32 (no result: E-selectin induc)
C[C@@H]1CCCCO[C@H](CN(C)S(=O)(=O)c2ccccc2)[C@H](C)CN([C@H](C)CO)C(=O)c2cc(NS(=O)(=O)c3ccc(Cl)cc3)ccc2O1	none
COc1ccc(S(=O)(=O)N(C)C[C@H]2OCCCC[C@@H](C)Oc3ccc(NS(=O)(=O)c4ccccc4)cc3C(=O)N([C@H](C)CO)C[C@H]2C)cc1	none (no result: E-selectin induc)
CCc1ccc(C2c3[nH]c4ccccc4c3CCN2C(=O)CN2CCN(CC)CC2)cc1 (centres undefined)	AF4-AF9 inh 31 (no result: E-selectin induc)
CCOc1ccc(NC(=O)CCCN2C(=S)NC(C)(C)CC2C)cc1 (centres undefined)	none (no result: SIRT5 block, S100A4 MyoIIA, Ecoli rRNA inh, ERAP1 HTS inh, AF4-AF9 inh)
CN(C)c1ccc2cc(S(=O)(=O)O)cc(O)c2c1	SIRT5 block 22
Clc1ccccc1-c1nnc2sc(CCc3ccccc3)nn12	Ecoli rRNA inh -19 (no result: E-selectin induc)
CCCNC(=O)Nc1ccc2c(c1)OC[C@H](C)N(CC1CCCC1)C[C@@H](C)[C@H](OC)CN(C)C2=O	none
COc1ccc(NC(=O)N(C)C[C@@H]2Oc3ccc(NC(=O)Cc4ccccc4)cc3C(=O)N([C@H](C)CO)C[C@H]2C)cc1	none
COc1ccc(NC(=O)Nc2ccc3c(c2)C(=O)N([C@@H](C)CO)C[C@H](C)[C@@H](CN(C)C(=O)Cc2ccccc2)OCCCC[C@@H](C)O3)cc1	none
c1ccc(CCc2nn3c(Cn4cnc5ccccc54)nnc3s2)cc1	Ecoli rRNA inh -24 (no result: E-selectin induc)
CC(=O)N[C@H]1CC[C@@H](CCNC(=O)C2CC2)O[C@H]1CO	none
CC(=O)c1sc(N/N=C2\CC3CC2C(C)C3(C)C)nc1C (centres undefined)	Ecoli rRNA inh -30.6
C[C@H](CO)N1C[C@H](C)[C@H](CN(C)S(=O)(=O)c2ccccc2)Oc2ccc(NC(=O)Nc3ccc(F)cc3)cc2CC1=O	E-selectin induc 41
Cc1ccc(S(=O)(=O)Nc2ccc3c(c2)CC(=O)N([C@@H](C)CO)C[C@@H](C)[C@H](CN(C)C(=O)NC(C)C)O3)cc1	none
CCN(Cc1ccccc1)c1cc2c(c3c1ccn3C)C1CCC2C1 (centres undefined)	AF4-AF9 inh 25
COc1ccc(S(=O)(=O)Nc2ccc3c(c2)C(=O)N([C@H](C)CO)C[C@@H](C)[C@H](CN(C)S(=O)(=O)c2ccccc2)OCCCC[C@H](C)O3)cc1	SIRT5 block 25
COc1cccc(C(=O)/C=C/Nc2ccc(S(=O)(=O)Nc3onc(C)c3C)cc2)c1	none
O=C(O)C[C@H]1C=C[C@H](NC(=O)Nc2cc(F)ccc2F)[C@@H](CO)O1	none
C[C@@H]1CCCCO[C@H](CN(C)Cc2ccc(C(F)(F)F)cc2)[C@H](C)CN([C@H](C)CO)C(=O)c2cc(NS(=O)(=O)c3ccccc3)ccc2O1	none
Cn1nc(C(F)(F)F)c(-c2ccc(F)cc2)c1NC(=O)Nc1ccc(F)cc1	Ecoli rRNA inh -30
Cc1ccc(NC(=O)CSCc2ccc(F)cc2)cc1	none (no result: SIRT5 block, S100A4 MyoIIA, Ecoli rRNA inh, ERAP1 HTS inh, AF4-AF9 inh)
